# Test: Toxicity liver stage against HepG2, at 10uM
# Type: cell-based
# Parameters: test concentration 10 uM, cell line HepG2-A16-CD81EGFP
# Settings: human, HepG2-A16-CD81EGFP cells; read-out: INHIBITION
# In short: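 Uninfected HepG2-A16-CD81EGFP cells, 3 × 10^3 per well, 1536-well, plated on prespotted compound at 10 μM final, parasite-free screening media added to match infected plates; puromycin 10 μM positive, DMSO 0.5% negative; run in parallel with 48 h PbLuc assay at 37 °C, 5% CO2; viability by CellTiter-Glo luminescence, normalized to controls.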
row,Structure (SMILES),cytotoxicity at 10 µM [%]
1,O=c1c2ccccc2nnn1CN(CC1CCOC1)C1CC1 (stereo unspecified),-0.543
2,Cc1cc(C)n(CC2CCCN2C(=O)CCc2ccncc2)n1 (stereo unspecified),-14.4
3,CN1CCN(c2ncccn2)CC(C(=O)N(C)C)C1 (stereo unspecified),0.651
4,Cc1ccccc1OC1CN(Cc2c(C)nc3ccccn23)C1,43.3
5,COc1cc(N2CCC3(CC2)OCC(=O)NC3C)ncn1 (stereo unspecified),1.95
6,CCCc1n[nH]cc1C(=O)N1CCC(c2nccn2CCOC)CC1,-15.3
7,Cc1nnc2n1CCN(C(=O)C(OC1CCCC1)c1ccccc1)C2 (stereo unspecified),5.87
8,Cc1ccc(CC(=O)N2CCCCC2Cn2cccn2)cn1 (stereo unspecified),-130
9,N#CC1CCN(C(=O)CN2CC(c3ccccc3)CC2=O)CC1 (stereo unspecified),-0.745
10,Cc1ccc(N(CC(=O)N2CCCCC2)C(=O)C2CCCO2)cc1 (stereo unspecified),13.9
11,CC(=O)c1cccc(C(=O)N2C[C@@H](CN3CCCCCC3)[C@@H](CO)C2)c1,3.32
12,Cc1ccc(S(=O)(=O)NC[C@H]2OC[C@@H](NCc3ccncc3)[C@@H]2O)cc1,2.6
13,Cc1nncn1CCNC(=O)C(C)(C)c1cccc(C(F)(F)F)c1,8.63
14,CC(C)Oc1cccc(F)c1C(C(=O)O)N1CCCC1 (stereo unspecified),-3.33
15,CN(C)c1ncccc1CNC(=O)N1CCCC1CN1CCCCC1 (stereo unspecified),-0.986
16,Cc1ccc(CNC(=O)C2c3c(ncn3C(C)C)CCN2S(C)(=O)=O)o1 (stereo unspecified),-13.7
17,N#Cc1ccc(N2CCCC3(CCC(=O)N3CC3CC3)CC2)nc1 (stereo unspecified),-125
18,CN(CC1Cc2ccccc2CN1C)C(=O)CSc1ccccn1 (stereo unspecified),-1.32
19,CCn1ncc(Nc2[nH]cnc3nncc2-3)c1C,7.29
20,CC(C)(C)C(NC(=O)CCCS(C)(=O)=O)c1ccc(F)cc1F (stereo unspecified),8.87
21,Cc1cc(C)n(CC2CCCN2C(=O)c2nccc3ccccc23)n1 (stereo unspecified),-7.49
22,CN(CCc1ccccn1)C(=O)Nc1cccnc1-n1cccn1,3.25
23,CO[C@H]1CN(Cc2nc3ccccc3n2C)CC[C@@]12CCCO2,2.5

row,Structure (SMILES),cytotoxicity at 10 µM [%]
1,CN(Cc1nccs1)C1CCN(c2ncccn2)CC1,10.1
2,CCSc1nnc(N2CCN(c3ccccc3)CC2)s1,-6.67
3,Cc1cnn(CC2CCCCN2C(=O)c2ccc3[nH]nnc3c2)c1 (stereo unspecified),4.19
4,COc1ccc(CCC(=O)N(C)Cc2c(C)nn(C)c2C)cc1,-0.734
5,CC(C)c1ncncc1C(=O)N1CCN(Cc2ccsc2)CC1,-4.49
6,Nc1cc2c(nn1)CCN(C(=O)CCC1CCCCC1)C2,6.5
7,CCNC(=O)C1CCN(Cc2ccccc2OCC(F)(F)F)CC1,-3.03
8,O=C(CN1CCOC(Cn2cccn2)C1)NCc1ccccn1 (stereo unspecified),-6.73
9,Cc1noc(C(C)Nc2ccc3oc(=O)[nH]c3c2)n1 (stereo unspecified),-2.27
10,O=S(=O)(Cc1cccc(F)c1)NCC(O)Cc1ccccc1 (stereo unspecified),9.01
11,Cc1ccc(CN(C)C)cc1NC(=O)C1CC=CC1,-8
12,O=C(NCCn1ccnc1)c1ccn(-c2ccc(F)cc2)n1,-1.03
13,N[C@H]1CN(C(=O)c2ccc(Cl)cc2F)C[C@@H]1C1CC1,-44.3
14,CCC(CNC(=O)NCc1cc[nH]n1)N1CCCC1 (stereo unspecified),-3.65
15,Cc1ccccc1-c1cncc(C2CCN(Cc3ccccn3)CC2)n1,-22.2
16,CS(=O)(=O)N1CCC2(CCCN(CCCc3ccccc3)C2=O)C1 (stereo unspecified),2.46
17,CC(C)c1cc(C(=O)NCCc2nc(-c3cccnc3)n[nH]2)[nH]n1,8.02
18,Cc1nc(C)n(CC2CCCN2Cc2nc(C)c3ccccc3n2)n1 (stereo unspecified),-12.4
19,CCCS(=O)(=O)N1C[C@@H]2CN(Cc3ccco3)CCO[C@@H]2C1,-142
20,Cc1nc(CN2CCc3ccc(S(N)(=O)=O)cc32)oc1C,2.63
21,c1ccc(C2CCCN2C2CSCCSC2)nc1 (stereo unspecified),-3.77
22,Cn1cc(C[C@H]2[C@H](O)CCN2C(=O)C2CCCC2)cn1,-3.49
23,Cc1noc(C)c1CN1CCc2ncnc(-c3ccc(F)cc3)c2CC1,-100
